Activity calls are given as the source filed them. The calls are words filed in the database; no cut-off is given here.
How the values were obtained:
[1] = target: T1, Nitric oxide synthase, inducible (Mus musculus, UniProt P29477); assay: Inhibition of mouse recombinant iNOS expressed in Escherichia coli assessed as conversion of [gamma-14C]L-arginine to [14C]L-citrulline by radioactive assay
T1 sequence (P29477 whole entry): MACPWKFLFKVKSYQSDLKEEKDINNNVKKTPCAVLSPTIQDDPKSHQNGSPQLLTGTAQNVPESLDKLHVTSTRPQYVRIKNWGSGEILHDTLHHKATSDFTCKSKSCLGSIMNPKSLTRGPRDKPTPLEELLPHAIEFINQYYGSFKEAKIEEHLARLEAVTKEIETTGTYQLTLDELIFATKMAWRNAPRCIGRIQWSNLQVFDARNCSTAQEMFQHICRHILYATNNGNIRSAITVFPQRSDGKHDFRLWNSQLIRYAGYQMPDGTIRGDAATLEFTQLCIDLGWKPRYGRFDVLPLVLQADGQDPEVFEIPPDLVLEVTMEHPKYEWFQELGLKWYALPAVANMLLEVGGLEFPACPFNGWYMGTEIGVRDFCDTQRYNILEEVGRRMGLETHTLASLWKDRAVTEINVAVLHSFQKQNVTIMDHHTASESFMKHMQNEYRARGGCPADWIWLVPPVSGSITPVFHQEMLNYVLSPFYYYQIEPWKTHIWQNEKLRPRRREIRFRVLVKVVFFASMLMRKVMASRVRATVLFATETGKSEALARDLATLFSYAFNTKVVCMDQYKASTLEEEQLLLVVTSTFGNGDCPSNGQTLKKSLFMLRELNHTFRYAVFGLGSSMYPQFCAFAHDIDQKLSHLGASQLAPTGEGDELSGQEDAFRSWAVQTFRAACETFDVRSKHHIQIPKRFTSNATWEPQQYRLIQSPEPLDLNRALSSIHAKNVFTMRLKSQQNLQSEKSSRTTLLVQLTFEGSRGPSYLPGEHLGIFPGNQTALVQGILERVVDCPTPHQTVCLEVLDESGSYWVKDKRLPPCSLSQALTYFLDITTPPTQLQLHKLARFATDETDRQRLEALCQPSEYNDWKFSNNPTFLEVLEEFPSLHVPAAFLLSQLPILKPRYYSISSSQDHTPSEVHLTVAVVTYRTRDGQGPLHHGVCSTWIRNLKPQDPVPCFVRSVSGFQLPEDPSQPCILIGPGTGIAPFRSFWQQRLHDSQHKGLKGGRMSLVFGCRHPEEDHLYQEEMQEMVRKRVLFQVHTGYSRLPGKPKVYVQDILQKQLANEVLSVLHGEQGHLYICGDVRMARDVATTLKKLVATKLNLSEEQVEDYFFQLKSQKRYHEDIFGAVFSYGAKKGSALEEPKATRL
Outline: (§1)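 CaCl2/CaM present for nNOS (S. cerevisiae) and eNOS (E. coli) but omitted for iNOS (E. coli). Citrulline separated by Dowex cation exchange, then scintillation counting.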

Nitric oxide synthase 3 = target: T2, Nitric oxide synthase 3 (Bos taurus, UniProt P29473); assay: Inhibition of bovine recombinant eNOS expressed in Escherichia coli assessed as conversion of [gamma-14C]L-arginine to [14C]L-citrulline by radioactive assay; outline: as §1
T2 sequence (P29473 whole entry): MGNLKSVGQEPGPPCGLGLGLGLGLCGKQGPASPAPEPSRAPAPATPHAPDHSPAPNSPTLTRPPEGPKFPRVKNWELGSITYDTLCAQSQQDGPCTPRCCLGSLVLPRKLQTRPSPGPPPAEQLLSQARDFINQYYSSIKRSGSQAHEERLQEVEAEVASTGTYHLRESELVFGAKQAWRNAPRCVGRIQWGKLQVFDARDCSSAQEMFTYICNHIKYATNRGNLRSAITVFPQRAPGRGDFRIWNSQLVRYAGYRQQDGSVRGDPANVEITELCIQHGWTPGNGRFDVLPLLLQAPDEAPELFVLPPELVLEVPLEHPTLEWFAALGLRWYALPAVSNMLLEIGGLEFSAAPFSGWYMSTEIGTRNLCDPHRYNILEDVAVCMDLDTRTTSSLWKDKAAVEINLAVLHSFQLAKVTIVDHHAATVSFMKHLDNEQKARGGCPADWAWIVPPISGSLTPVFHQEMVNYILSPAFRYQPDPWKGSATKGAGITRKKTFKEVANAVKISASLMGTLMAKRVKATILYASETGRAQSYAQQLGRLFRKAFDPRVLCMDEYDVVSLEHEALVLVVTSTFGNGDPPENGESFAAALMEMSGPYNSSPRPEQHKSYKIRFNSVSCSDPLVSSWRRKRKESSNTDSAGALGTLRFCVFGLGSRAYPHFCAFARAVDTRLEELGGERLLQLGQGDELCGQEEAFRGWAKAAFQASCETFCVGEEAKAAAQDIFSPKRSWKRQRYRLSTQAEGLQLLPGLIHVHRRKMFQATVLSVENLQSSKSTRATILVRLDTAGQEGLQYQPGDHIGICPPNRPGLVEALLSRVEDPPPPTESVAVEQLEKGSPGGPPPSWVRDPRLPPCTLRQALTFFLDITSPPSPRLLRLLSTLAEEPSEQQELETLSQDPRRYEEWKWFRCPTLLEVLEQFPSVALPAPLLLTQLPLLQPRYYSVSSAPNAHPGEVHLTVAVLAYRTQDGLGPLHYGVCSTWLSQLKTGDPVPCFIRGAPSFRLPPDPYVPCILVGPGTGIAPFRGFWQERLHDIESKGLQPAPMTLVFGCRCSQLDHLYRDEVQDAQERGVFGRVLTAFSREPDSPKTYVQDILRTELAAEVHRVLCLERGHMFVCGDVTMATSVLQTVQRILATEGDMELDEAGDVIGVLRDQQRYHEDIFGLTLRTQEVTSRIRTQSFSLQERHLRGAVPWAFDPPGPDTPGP

[2] = Lipophilicity, log D at pH 7.4 by HPLC method; conditions: buffer
Nitric oxide synthase 1 = Nitric oxide synthase 1 (Rattus norvegicus, UniProt P29476); assay: Inhibition of rat recombinant nNOS expressed in Saccharomyces cerevisiae assessed as conversion of [gamma-14C]L-arginine to [14C]L-citrulline by radioactive assay; outline: as §1
[3] = target: T1, Nitric oxide synthase, inducible; assay: Inhibition of mouse iNOS expressed in insect Sf9 cells by competitive binding assay
[4] = target: T3, Nitric oxide synthase, inducible (Mus musculus) (UniProt P29477); assay: Binding affinity to oxygenase domain of mouse iNOS at 100 uM assessed as formation of enzyme-Fe3-ImH complex by UV-visible spectra analysis
T3 sequence (whole entry): T1 sequence (P29477 whole entry)

[5] = target: T3, Nitric oxide synthase, inducible (Mus musculus); assay: Inhibition of mouse iNOS expressed in insect Sf9 cells at 1 mM preincubated for 15 mins followed by compound dilution
[6] = target: T1, Nitric oxide synthase, inducible; assay: Inhibition of mouse recombinant iNOS expressed in Escherichia coli assessed as conversion of [14C]L-arginine to [14C]L-citrulline by radioactive assay
[7] = Dissociation constant, pKa of the compound; type: physicochemical
Outline: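 UV spectrophotometric titration. Compound dissolved in 10% aqueous methanol, then mixed 1:1 with NaOH (0.002–6 M) and 1 M HCl to a final 150 µM. Absorbance read at 312 nm across the pH series.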

Sequence of Nitric oxide synthase 1 (P29476 whole entry): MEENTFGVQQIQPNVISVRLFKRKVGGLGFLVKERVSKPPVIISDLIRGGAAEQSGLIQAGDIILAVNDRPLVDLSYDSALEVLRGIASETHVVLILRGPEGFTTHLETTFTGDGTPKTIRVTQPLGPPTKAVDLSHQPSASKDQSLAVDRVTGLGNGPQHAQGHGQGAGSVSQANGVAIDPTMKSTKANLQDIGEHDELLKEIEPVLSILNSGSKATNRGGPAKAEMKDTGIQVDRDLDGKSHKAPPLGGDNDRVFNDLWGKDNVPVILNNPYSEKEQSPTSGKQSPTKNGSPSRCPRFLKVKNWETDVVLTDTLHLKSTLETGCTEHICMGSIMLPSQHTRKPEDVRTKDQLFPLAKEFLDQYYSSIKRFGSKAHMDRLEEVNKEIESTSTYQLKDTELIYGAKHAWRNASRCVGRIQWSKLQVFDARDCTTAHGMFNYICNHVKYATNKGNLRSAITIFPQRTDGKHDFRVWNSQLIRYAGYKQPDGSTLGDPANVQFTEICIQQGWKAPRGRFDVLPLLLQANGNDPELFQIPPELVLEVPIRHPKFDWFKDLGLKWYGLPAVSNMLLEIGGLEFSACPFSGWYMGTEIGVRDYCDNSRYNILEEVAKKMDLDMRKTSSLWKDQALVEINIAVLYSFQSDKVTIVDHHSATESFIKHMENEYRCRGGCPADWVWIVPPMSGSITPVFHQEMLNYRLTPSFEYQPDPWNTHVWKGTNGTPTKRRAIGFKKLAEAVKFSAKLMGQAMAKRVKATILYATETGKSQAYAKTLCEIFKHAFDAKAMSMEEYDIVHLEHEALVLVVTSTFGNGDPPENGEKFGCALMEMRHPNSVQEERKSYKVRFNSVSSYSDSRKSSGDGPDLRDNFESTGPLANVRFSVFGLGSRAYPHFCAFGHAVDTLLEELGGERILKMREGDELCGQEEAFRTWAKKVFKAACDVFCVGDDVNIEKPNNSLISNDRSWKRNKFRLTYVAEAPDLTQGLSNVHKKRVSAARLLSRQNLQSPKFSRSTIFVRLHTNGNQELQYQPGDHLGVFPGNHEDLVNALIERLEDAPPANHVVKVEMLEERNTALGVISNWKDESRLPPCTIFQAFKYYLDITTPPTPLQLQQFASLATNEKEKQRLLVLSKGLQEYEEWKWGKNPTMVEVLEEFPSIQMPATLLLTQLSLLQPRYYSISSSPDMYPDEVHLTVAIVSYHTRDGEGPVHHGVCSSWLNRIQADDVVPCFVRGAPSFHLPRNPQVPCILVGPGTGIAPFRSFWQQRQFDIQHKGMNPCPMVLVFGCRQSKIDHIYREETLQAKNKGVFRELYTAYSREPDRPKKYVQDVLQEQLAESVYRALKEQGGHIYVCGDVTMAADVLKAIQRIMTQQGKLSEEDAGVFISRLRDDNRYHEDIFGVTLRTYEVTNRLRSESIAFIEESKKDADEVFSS

Row | SMILES | IC50 [1] | IC50 (Nitric oxide synthase 3) | logD [2] | Activity [4] | other results
1 | CC1=CC2=NCC(C(=O)c3ccc(-c4ccc(Br)cc4)cc3)CN2C(C)=C1 (stereo not given) | 120 µM | 188 µM | – | – | –
2 | CC1=CC2=NCC(C(=O)c3ccc4ccccc4c3)CN2C=C1 (stereo not given) | – | – | 1.7 | – | –
3 | COc1ccc(-c2ccc(C(=O)C3CN=C4C=C(C)C=CN4C3)cc2)cc1.Cl (stereo not given) | 18 µM | 60 µM | – | Active | IC50 (Nitric oxide synthase 1): 87 µM; Ki [3]: 15 µM
4 | COc1ccc(C(=O)C2CN=C3C=CC=C(C)N3C2)cc1OC.[O-][Cl+3]([O-])([O-])O (stereo not given) | – | – | 1.5 | – | –
5 | N=C(NCCC[C@H](N)C(=O)O)N[N+](=O)[O-] | – | – | – | Active | –
6 | CC1=CC2=NCC(C(=O)c3ccc(-c4ccc(Br)cc4)cc3)CN2C=C1.[O-][Cl+3]([O-])([O-])O (stereo not given) | 28 µM | – | 2.7 | Active | Ki [3]: 14 µM; Activity [5]: inactive; IC50 [6]: 28 µM
7 | CC1=CC2=NCC(C(=O)c3ccc4cc(C)ccc4c3)CN2C(C)=C1.[O-][Cl+3]([O-])([O-])O (stereo not given) | 35 µM | 53 µM | 2.2 | Active | IC50 (Nitric oxide synthase 1): 60 µM
8 | COc1ccc(C(=O)C2CN=C3C=C(C)C=CN3C2)cc1F.[O-][Cl+3]([O-])([O-])O (stereo not given) | – | – | – | Active | –
9 | O=C(c1ccc(Br)cc1)C1CN=C2C=CC=CN2C1 (stereo not given) | – | – | – | – | pKa [7]: 12.4
10 | CC1=CC2=NCC(C(=O)c3ccc(-c4ccc(C#N)cc4)cc3)CN2C=C1.Cl (stereo not given) | 50 µM | 12 µM | – | Active | IC50 (Nitric oxide synthase 1): 128 µM
11 | CC1=CC=CC2=NCC(C(=O)c3ccc(C)cc3)CN12.[O-][Cl+3]([O-])([O-])O (stereo not given) | – | – | 1.6 | – | –
12 | O=C(c1ccc(Cl)c(Cl)c1)C1CN=C2C=CC=CN2C1.[O-][Cl+3]([O-])([O-])O (stereo not given) | – | – | 1.8 | Active | –
13 | CC1=CC2=NCC(C(=O)c3ccc4cc(C)ccc4c3)CN2C=C1.[O-][Cl+3]([O-])([O-])O (stereo not given) | 29 µM | – | – | Active | Ki [3]: 23 µM
14 | CC1=CC=CC2=NCC(C(=O)c3ccc(F)cc3)CN12.[O-][Cl+3]([O-])([O-])O (stereo not given) | – | – | – | Active | –
15 | CC1=CC2=NCC(C(=O)c3ccc(OCc4ccc(Cl)cc4)cc3)CN2C=C1.[O-][Cl+3]([O-])([O-])O (stereo not given) | – | 12 µM | – | – | –

From ChEMBL document CHEMBL1152488, “Synthesis and evaluation of pyrido[1,2-a]pyrimidines as inhibitors of nitric oxide synthases” (Eur J Med Chem, 2009)
